Measured values reported in ChEMBL document CHEMBL3992564, “Design and synthesis of novel, potent and selective hypoxanthine analogs as adenosine A1 receptor antagonists and their biological evaluation” (Bioorg Med Chem, 2017).
Converted amounts (≈) assume the structure as drawn.

What was measured:
[1] = Thermodynamic solubility of the compound in pH 7.4 solution; format: physicochemical; conditions: read-out: Therm_solubility
[2] = system: Liver; experiment: Metabolic stability in rat liver microsomes assessed as metabolic rate measured after 30 mins in presence of NADPH; format: ADME, microsome; conditions: 0.5 h
[3] = biological target: T1, Adenosine receptor A3 (Homo sapiens) (UniProt P0DMS8); experiment: Displacement of [3H]HEMADO from human adenosine A3 receptor expressed in HEK293 cell membranes at 1 uM after 90 mins relative to control
T1 sequence (whole entry): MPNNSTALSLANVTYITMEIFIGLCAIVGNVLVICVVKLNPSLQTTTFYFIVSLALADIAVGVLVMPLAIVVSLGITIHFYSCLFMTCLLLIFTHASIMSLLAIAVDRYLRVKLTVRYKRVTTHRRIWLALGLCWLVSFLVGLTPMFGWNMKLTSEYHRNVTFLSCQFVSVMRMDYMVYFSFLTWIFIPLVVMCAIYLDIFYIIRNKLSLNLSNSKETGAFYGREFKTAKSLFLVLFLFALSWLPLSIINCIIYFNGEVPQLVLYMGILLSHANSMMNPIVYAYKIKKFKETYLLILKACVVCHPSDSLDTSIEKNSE
Procedure, shortened: (§1)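 Membranes from HEK-293 cells stably transfected with human receptor, pre-treated with adenosine deaminase. Radioligands: 1 nM [3H]DPCPX (A1), 1 nM [3H]ZM241385 (A2A), 1.6 nM [3H]MRS-1754 (A2B), 2 nM [3H]HEMADO (A3). Buffers: Tris pH 7.4 (A1, A2A, A3) or pH 6.5 (A2B), with ADA. Incubated 90 min at room temperature, then filtered. Nonspecific binding defined with 100 µM NECA. Ki from 8 concentrations run in triplicate.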

[4] = Drug metabolism assessed as hydroxylation at C-8 cyclopentyl by metabolic soft spot analysis; format: physicochemical
[5] = biological target: T2, Adenosine receptor A1 (Homo sapiens, UniProt P30542); experiment: Antagonist activity at human adenosine A1 receptor expressed in HEK293 cells assessed as reduction in CPA-mediated inhibition of forskolin-stimulated cAMP level preincubated for 15 mins followed by CPA treatment for 15 mins and subsequent addition of forskolin measured after 30 mins by HTRF assay; format: functional, cell-based
T2 sequence (P30542 whole entry): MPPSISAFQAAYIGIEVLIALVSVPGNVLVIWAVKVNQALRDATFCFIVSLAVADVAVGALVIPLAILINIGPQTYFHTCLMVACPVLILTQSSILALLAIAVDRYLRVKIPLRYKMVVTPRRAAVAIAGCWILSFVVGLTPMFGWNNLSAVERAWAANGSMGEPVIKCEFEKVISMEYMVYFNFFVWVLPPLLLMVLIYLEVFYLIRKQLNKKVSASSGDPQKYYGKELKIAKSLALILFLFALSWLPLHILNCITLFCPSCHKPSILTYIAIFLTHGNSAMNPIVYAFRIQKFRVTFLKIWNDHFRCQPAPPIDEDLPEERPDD

[6] = biological target: CYP2C19 (Homo sapiens, UniProt P33261); experiment: Inhibition of CYP2C19 (unknown origin) at 5 uM relative to control; format: ADME
Sequence of CYP2C19 (P33261 whole entry): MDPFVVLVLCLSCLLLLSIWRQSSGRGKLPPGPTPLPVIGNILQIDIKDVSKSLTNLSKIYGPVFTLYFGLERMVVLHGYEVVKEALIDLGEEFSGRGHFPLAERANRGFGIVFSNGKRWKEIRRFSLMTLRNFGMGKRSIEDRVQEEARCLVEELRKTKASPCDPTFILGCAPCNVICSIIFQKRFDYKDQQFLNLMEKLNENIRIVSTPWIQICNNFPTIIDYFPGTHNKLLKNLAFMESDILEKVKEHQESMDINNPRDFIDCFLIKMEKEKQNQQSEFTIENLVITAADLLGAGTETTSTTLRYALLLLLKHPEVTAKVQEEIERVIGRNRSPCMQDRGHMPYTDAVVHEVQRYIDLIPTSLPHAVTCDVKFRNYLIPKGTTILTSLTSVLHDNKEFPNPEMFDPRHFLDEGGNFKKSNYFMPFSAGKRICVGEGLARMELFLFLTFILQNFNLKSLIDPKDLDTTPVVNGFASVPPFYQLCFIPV

[7] = biological target: CYP3A4 (Homo sapiens, UniProt P08684); experiment: Inhibition of CYP3A4 (unknown origin) at 5 uM relative to control; format: ADME
Sequence of CYP3A4 (P08684 whole entry): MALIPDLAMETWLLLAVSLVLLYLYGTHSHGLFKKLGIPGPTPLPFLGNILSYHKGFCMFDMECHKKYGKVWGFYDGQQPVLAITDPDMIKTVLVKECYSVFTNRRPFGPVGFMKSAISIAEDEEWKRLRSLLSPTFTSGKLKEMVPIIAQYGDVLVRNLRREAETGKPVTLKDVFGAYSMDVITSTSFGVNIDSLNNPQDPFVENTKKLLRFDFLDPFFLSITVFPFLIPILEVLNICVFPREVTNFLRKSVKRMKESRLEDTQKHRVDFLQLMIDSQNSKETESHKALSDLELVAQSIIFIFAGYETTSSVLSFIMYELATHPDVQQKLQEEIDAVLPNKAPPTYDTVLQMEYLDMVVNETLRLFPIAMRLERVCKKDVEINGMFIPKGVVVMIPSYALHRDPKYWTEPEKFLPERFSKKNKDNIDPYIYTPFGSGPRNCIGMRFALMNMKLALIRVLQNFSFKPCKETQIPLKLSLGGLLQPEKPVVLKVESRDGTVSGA

[8] = biological target: Adenosine receptor A2a (Homo sapiens, UniProt P29274); experiment: Displacement of [3H]ZM241385 from human adenosine A2A receptor expressed in HEK293 cell membranes at 1 uM after 90 mins relative to control; procedure, shortened: as §1
Sequence of Adenosine receptor A2a (P29274 whole entry): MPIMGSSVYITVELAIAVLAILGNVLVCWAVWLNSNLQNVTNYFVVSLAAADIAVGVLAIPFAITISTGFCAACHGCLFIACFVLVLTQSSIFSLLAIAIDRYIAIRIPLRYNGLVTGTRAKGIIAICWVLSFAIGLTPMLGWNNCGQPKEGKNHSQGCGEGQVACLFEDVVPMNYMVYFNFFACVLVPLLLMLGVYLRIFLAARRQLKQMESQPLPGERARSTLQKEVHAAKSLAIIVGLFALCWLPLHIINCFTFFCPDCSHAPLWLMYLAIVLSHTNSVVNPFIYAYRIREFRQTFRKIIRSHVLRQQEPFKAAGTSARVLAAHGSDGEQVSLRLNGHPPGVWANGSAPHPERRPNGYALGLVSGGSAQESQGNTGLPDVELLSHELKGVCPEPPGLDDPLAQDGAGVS

[9] = Metabolic stability in rat liver microsomes assessed as parent compound remaining measured after 30 mins in presence of NADPH; format: ADME, microsome; conditions: read-out: Stability
[10] = biological target: T3, CYP1A2 (Homo sapiens, UniProt P05177); experiment: Inhibition of CYP1A2 (unknown origin) at 5 uM relative to control; format: ADME
T3 sequence (P05177 whole entry): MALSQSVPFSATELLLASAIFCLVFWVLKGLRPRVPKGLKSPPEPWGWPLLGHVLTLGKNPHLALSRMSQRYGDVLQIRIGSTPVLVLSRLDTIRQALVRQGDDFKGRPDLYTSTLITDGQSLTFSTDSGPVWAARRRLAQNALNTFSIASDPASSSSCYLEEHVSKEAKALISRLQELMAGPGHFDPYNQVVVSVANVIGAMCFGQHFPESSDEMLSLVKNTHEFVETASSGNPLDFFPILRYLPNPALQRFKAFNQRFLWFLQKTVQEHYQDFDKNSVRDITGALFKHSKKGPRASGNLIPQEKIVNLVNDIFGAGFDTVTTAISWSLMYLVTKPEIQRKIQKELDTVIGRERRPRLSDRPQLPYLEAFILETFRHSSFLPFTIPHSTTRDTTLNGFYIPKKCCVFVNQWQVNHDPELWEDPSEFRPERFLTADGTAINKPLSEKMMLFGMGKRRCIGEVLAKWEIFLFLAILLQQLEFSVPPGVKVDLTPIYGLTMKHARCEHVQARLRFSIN

[11] = Thermodynamic solubility of the compound in pH 2 solution; format: physicochemical; conditions: read-out: Therm_solubility
[12] = Thermodynamic solubility of the compound in pH 4 solution; format: physicochemical; conditions: read-out: Therm_solubility
[13] = biological target: CYP2C9 (Homo sapiens, UniProt P11712); experiment: Inhibition of CYP2C9 (unknown origin) at 5 uM relative to control; format: ADME
Sequence of CYP2C9 (P11712 whole entry): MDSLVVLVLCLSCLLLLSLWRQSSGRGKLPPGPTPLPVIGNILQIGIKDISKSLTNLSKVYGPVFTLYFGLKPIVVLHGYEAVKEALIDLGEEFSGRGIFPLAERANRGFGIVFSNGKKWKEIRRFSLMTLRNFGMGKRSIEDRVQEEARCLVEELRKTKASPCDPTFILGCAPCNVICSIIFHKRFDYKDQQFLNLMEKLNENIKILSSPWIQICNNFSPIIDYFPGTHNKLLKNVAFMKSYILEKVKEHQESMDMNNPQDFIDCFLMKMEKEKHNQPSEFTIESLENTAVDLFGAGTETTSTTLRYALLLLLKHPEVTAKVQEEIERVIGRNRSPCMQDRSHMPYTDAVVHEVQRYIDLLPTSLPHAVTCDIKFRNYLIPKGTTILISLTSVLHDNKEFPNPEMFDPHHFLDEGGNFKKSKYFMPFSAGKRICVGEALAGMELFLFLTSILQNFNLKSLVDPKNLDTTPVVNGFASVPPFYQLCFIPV

[14] = Protein binding in rat plasma at 5 uM; format: ADME, cell-free; conditions: read-out: PPB (converted)
[15] = Clearance in Wistar rat at 3 mg/kg, iv by LC-Ms/MS analysis; format: ADME, organism-based; conditions: in vivo
Procedure, shortened: (§2)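 Male Wistar rats (230 ± 15 g), fasted overnight with water available. IV dose of 3 mg/kg given by tail vein as a solution (0.6 mg/mL, 5 mL/kg). PO dose of 5 mg/kg given by gavage as a suspension. Blood was collected into K2EDTA at 0.008 (IV only) to 24 h and plasma was spun off. Samples were precipitated with acetonitrile and run on LC/MS/MS. Parameters came from non-compartmental analysis of individual animals, mean of n = 4.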

[16] = biological target: T4, Adenosine receptor A2b (Homo sapiens) (UniProt P29275); experiment: Antagonist activity at human adenosine A2B receptor expressed in HEK293 cells assessed as reduction in NECA-induced increase in cAMP level at 1 uM preincubated for 15 mins followed by NECA addition measured after 15 mins by HTRF assay relative to control; format: functional, cell-based
T4 sequence (whole entry): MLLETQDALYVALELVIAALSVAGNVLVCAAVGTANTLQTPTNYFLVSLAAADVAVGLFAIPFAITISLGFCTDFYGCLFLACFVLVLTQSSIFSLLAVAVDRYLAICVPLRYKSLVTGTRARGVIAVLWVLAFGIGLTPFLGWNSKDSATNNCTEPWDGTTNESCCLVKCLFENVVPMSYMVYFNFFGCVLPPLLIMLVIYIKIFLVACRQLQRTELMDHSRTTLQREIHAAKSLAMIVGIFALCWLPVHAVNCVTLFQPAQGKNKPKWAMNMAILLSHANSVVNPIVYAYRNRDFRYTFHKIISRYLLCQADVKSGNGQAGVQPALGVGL
Procedure, shortened: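 Overnight HEK-A1 or HEK-A2B cultures were treated with 1 U/mL ADA for 90 min at 37°C. Compound was added for 15 min, then agonist for 15 min (1 nM CPA for A1; 70 nM NECA for A2B) at room temperature in incomplete DMEM with ADA. Rolipram (20 µM) was included for A1 only. cAMP was read by HTRF.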

[17] = system: Liver; experiment: Metabolic stability in human liver microsomes assessed as metabolic rate measured after 30 mins in presence of NADPH; format: ADME, microsome; conditions: 0.5 h
[18] = Metabolic stability in human liver microsomes assessed as parent compound remaining measured after 30 mins in presence of NADPH; format: ADME, microsome; conditions: read-out: Stability
[19] = Volume of distribution at steady state in Wistar rat at 3 mg/kg, iv by LC-Ms/MS analysis; format: ADME, organism-based; conditions: in vivo, read-out: Vdss
Procedure, shortened: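 Male Wistar rats (230 ± 15 g), fasted overnight with water available. IV dosing at 3 mg/kg by tail vein as solution (0.6 mg/mL, 5 mL/kg). PO dosing at 5 mg/kg by oral gavage. Serial blood sampling into K2EDTA from 0.008 (IV only) to 24 h. Plasma precipitated with acetonitrile containing internal standard and analysed by LC/MS/MS. Non-compartmental parameters calculated per animal; values are means of n = 4.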

[20] = biological target: CYP2D6 (Homo sapiens, UniProt P10635); experiment: Inhibition of CYP2D6 (unknown origin) at 5 uM relative to control; format: ADME
Sequence of CYP2D6 (P10635 whole entry): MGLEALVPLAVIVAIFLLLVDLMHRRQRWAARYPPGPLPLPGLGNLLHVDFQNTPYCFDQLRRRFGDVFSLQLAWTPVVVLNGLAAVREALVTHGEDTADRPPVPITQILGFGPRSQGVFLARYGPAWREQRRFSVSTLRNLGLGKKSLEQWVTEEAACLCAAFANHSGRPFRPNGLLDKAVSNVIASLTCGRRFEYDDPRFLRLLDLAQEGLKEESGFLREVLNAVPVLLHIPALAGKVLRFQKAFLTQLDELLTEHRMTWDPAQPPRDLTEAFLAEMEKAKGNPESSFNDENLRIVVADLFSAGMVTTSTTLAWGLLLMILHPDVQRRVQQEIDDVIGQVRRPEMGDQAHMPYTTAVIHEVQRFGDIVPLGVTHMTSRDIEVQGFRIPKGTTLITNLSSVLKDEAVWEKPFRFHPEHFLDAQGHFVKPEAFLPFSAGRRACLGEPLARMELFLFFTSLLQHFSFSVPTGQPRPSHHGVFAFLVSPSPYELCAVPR

[21] = Elimination half life in Wistar rat at 3 mg/kg, iv by LC-Ms/MS analysis; format: ADME, organism-based; conditions: in vivo, read-out: beta t1/2 (converted); procedure, shortened: as §2
[22] = AUC (0 to t) in Wistar rat at 3 mg/kg, iv by LC-Ms/MS analysis; format: ADME, organism-based; conditions: in vivo; procedure, shortened: as §2
[23] = biological target: T2, Adenosine receptor A1; experiment: Displacement of [3H]DPCPX from human adenosine A1 receptor expressed in HEK293 cell membranes after 90 mins
[24] = Drug metabolism assessed as N-oxidation by metabolic soft spot analysis; format: physicochemical
[25] = biological target: T4, Adenosine receptor A2b (Homo sapiens); experiment: Displacement of [3H]MRS-1754 from human adenosine A2B receptor expressed in HEK293 cell membranes at 1 uM after 90 mins relative to control; procedure, shortened: as §1

- solubility thermodynamic [1]: 182 µM (≈ 63.1 µg/mL)
- Drug metabolism [2]: 0.1 nmol/min/mg
- inhibition [3]: 37%
- Drug metabolism [4]: Metabolite_Detected
- Ki [5]: 0.0096 µM
- inhibition at 5 µM [6]: 3%
- inhibition at 5 µM [7]: 0%
- inhibition [8]: 0%
- remaining at 0.5 h [9]: 68%
- inhibition at 5 µM [10]: 5%
- solubility thermodynamic [11]: 2590 µM (≈ 897 µg/mL)
- solubility thermodynamic [12]: 276 µM (≈ 95.6 µg/mL)
- inhibition at 5 µM [13]: 4%
- fraction unbound at 5 µM [14]: 0.2
- clearance [15]: 2.88 L/h/kg
- inhibition [16]: 6%
- Drug metabolism [17]: 0.12 nmol/min/mg
- remaining at 0.5 h [18]: 60%
- Vd [19]: 0.8 L/kg
- inhibition at 5 µM [20]: 0%
- half-life [21]: 18 min
- AUC(0-t) [22]: 3 µM·h
- Ki [23]: 0.057 µM
- Drug metabolism [24]: Metabolite_Detected
- inhibition [25]: 35 to 41%
SMILES: CCCn1c(OC2CCC(O)C2)nc2nc(C3CCCC3)[nH]c2c1=O (stereo not given)
